Results from paper PMC6716794 (Biochemistry, 2019).
Entries after “also recorded” stand apart in the source; their conditions may differ.

What was measured:
thrombin ABE I = settings: ligand bound to ABE II; cited from earlier work
[1] = target: T1, ProT (prothrombin), pro-ABE I (Homo sapiens, UniProt P00734); assay: 1D proton line broadening with ProT; format: binding; settings: NMR buffer pH 6.5, 25 °C
Outline: (§1)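 Human plasma proteins: prothrombin, and thrombin blocked with PPACK (4:1 PPACK:thrombin, 37 °C, 30 min). Both were exchanged by ultrafiltration into NMR buffer (25 mM H3PO4, 150 mM NaCl, 0.2 mM EDTA, pH 6.5), and concentrations were set by E1%280 (13.8 prothrombin, 18.3 thrombin). Peptide at about 10-fold excess. Peptide 1H spectra were compared with and without enzyme.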

PPACK-thrombin, ABE I = assay: 1D proton line broadening with PPACK-thrombin; format: binding, human; settings: NMR buffer pH 6.5, 25 °C
Outline: as §1

[2] = target: T1, ProT (prothrombin), pro-ABE I; assay: 1D and 2D 1H,15N-HSQC NMR titration with ProT; format: binding; settings: [15N]-labeled at F55, K51, E53, D58 and E60; pH 6.5, 25 °C
Outline: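 Human plasma prothrombin buffer-exchanged into NMR buffer (25 mM H3PO4, 150 mM NaCl, 0.2 mM EDTA, pH 6.5). 15N-labeled PAR1 peptide held constant at 50 μM while protein was serially diluted from 115 or 150 μM. 1D/2D 1H,15N-HSQC shifts were fitted to a quadratic binding equation for KD, with Monte-Carlo errors assuming 10% dilution error. Titrations were run at least in duplicate.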

For “GpIbα: platelet receptor glycoprotein GpIbα, binds thrombin ABE II”, the “Effect on affinity of thrombomodulin TM456 for thrombin ABE I” value (thrombin ABE I) is given as “the affinity of thrombomodulin TM456 for ABE I decreases”.
With “PAR1G (49–62, P54G): weak binding PAR1 variant, residues 49–62 with P54G (NDKYEGFWEDEEKN; UniProt P25116 49-62, looked up, fragment P54G)” the “1D proton line broadening with ProT (PAR1G)” value ([1]; 830 μM PAR1G with 83 μM ProT) was 1D proton line broadening could still be observed, the “1D proton line broadening with mature thrombin (PAR1G)” value (PPACK-thrombin, ABE I; 870 μM PAR1G with 87 μM PPACK-thrombin) was “increased further with the mature thrombin; also recorded: the interactions increased upon formation of mature thrombin” and the “Binding with pro-ABE I on ProT” value [2] was “very weak binding with pro-ABE I on ProT”.
In the case of “PAR1P (49–62, P54): native PAR1 sequence peptide, residues 49–62, P54 (NDKYEPFWEDEEKN; UniProt P25116 49-62, looked up, fragment)”, the “1D proton line broadening with ProT (PAR1P)” value ([1]; 780 μM PAR1P with 59 μM ProT, residues D50, K51, E53, F55, D58, E60) is reported as “Substantial amide proton peak broadening; also recorded: moderate interactions with ProT” and the “1D proton line broadening with PPACK-thrombin (PAR1P)” value (PPACK-thrombin, ABE I; 900 μM PAR1P with 97 μM PPACK-thrombin) is reported as “increase in line broadening; also recorded: the interactions increased upon formation of mature thrombin”.
